Assay results as given in ChEMBL document CHEMBL4715843, “NO-releasing STAT3 inhibitors suppress BRAF-mutant melanoma growth” (Eur J Med Chem, 2020).
Calls of active or inactive are those of the source. The calls are words filed in the database; no cut-off is given here.

How the values were obtained:
[1] = molecular target: T1, Signal transducer and activator of transcription 3 (Homo sapiens, UniProt P40763); test: Inhibition of STAT3 phosphorylation at S727 residues in human A-375 cells at 10 to 25 uM after 12 hrs by Western blotting analysis; assay type: cell-based; settings: dose 10-25 µM
T1 sequence (P40763 whole entry): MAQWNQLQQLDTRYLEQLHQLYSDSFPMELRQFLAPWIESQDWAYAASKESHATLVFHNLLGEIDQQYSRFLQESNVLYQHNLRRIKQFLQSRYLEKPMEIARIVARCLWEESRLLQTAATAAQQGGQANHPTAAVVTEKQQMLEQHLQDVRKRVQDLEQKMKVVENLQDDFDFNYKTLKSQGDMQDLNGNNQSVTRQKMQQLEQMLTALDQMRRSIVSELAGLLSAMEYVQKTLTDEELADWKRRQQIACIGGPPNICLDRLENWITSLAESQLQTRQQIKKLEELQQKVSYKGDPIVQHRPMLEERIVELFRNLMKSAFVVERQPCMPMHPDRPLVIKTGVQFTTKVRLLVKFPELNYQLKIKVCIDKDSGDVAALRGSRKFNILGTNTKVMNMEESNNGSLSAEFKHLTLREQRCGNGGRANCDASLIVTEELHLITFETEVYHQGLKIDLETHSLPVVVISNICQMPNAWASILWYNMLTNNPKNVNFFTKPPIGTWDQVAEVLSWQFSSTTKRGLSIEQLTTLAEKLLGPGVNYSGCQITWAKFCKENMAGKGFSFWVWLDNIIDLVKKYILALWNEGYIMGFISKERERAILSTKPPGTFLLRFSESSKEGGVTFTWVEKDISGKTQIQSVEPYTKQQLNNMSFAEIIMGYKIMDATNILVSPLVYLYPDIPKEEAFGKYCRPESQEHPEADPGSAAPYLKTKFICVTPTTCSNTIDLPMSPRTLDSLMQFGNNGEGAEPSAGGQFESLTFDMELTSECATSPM
Outline: (§1)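 Cells lysed in M-PER after 12 h drug exposure (overnight per text); 60 µg total protein run on 10% SDS-PAGE, transferred to PVDF, probed overnight at 4 °C with phospho-specific antibodies. Panel lines (U87-MG, MDA-MB-468, MIA PaCa-2, NCI-H157, A549) given 25 µM; A375 given 0, 5, 10, 25 µM. Actin and/or vinculin loading controls.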

[2] = molecular target: T1, Signal transducer and activator of transcription 3; test: Inhibition of STAT3 phosphorylation at Y705 residues in human A-375 cells at 10 to 25 uM after 12 hrs by Western blotting analysis; assay type: cell-based; settings: dose 10-25 µM; outline: as §1
[3] = system: MIA PaCa-2; test: Antiproliferative activity against human MIA PaCa-2 cells measured after 48 hrs by MTS assay; assay type: functional, cell-based
Outline: (§2)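 Cells were exposed to a dose range of inhibitor for 48 h, and viability was read by MTS assay in triplicate. GI50 was taken as the concentration giving 50% growth inhibition, averaged from three independent experiments. A375 was cultured in RPMI-1640 with Glutamax. A549 and NCI-H157 were kept in RPMI-1640, and MIA PaCa-2 and U87-MG in DMEM.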

[4] = molecular target: Proto-oncogene tyrosine-protein kinase Src (Homo sapiens) (UniProt P12931); test: Inhibition of SRC phosphorylation in human A549 cells at 25 uM after 12 hrs by Western blotting analysis; assay type: cell-based; outline: as §1
Proto-oncogene tyrosine-protein kinase Src (Homo sapiens), sequence (P12931 2-536 limits assumed): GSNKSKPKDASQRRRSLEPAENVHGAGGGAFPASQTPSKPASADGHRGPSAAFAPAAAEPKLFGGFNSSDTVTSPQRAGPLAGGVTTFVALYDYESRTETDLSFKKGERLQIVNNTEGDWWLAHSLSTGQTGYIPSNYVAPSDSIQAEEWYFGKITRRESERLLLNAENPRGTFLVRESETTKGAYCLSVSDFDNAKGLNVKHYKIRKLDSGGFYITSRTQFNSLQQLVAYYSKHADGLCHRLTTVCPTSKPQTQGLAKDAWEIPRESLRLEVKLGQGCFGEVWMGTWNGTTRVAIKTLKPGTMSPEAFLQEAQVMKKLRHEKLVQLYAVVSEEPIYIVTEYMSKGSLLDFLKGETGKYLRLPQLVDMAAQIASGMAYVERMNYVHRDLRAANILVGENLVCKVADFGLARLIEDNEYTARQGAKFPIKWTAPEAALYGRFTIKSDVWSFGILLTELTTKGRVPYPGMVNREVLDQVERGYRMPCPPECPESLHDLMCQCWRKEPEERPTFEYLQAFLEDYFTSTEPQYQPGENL

[5] = molecular target: T1, Signal transducer and activator of transcription 3; test: Inhibition of STAT3 phosphorylation at Y705 residues in human MDA-MB-468 cells at 25 uM after 12 hrs by Western blotting analysis; assay type: cell-based; outline: as §1
[6] = molecular target: T1, Signal transducer and activator of transcription 3; test: Inhibition of STAT3 phosphorylation at S727 residues in human A549 cells at 25 uM after 12 hrs by Western blotting analysis; assay type: cell-based; outline: as §1
[7] = molecular target: T1, Signal transducer and activator of transcription 3; test: Inhibition of STAT3 phosphorylation at S727 residues in human A-375 cells at 5 to 10 uM after 12 hrs by Western blotting analysis; assay type: cell-based; settings: dose 5-10 µM; outline: as §1
[8] = molecular target: Proto-oncogene tyrosine-protein kinase Src (Homo sapiens) (UniProt P12931); test: Inhibition of SRC phosphorylation in human MDA-MB-468 cells at 25 uM after 12 hrs by Western blotting analysis; assay type: cell-based; outline: as §1
[9] = system: MEL1617; test: Antiproliferative activity against human SB-590885-sensitive MEL1617 cells assessed as reduction in cell viability measured after 48 hrs by MTS assay; assay type: functional, cell-based
Outline: (§3)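 Melanoma lines were grown in RPMI-1640 with Glutamax at 37 °C and 5% CO2. The resistant 451 Lu-R and MEL 1617-R sublines were maintained with 1 µM PLX4720. Cells were incubated with vehicle or inhibitor over a dose range, and viability was read by MTS assay in triplicate.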

[10] = system: CCRF-CEM; test: Anticancer activity against human CCRF-CEM cells assessed as cell growth inhibition at 10 uM measured after 48 hrs by SRB assay relative to control; assay type: functional; settings: read-out: GI
Outline: (§4)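 NCI 60-cell-line screen. Cells in RPMI with 5% FBS were plated at 5,000–40,000 cells/well by doubling time and preincubated 24 h at 37 °C. Compound was added at a single 10 µM for 48 h, then cells were fixed with cold TCA (10% final) and stained with 0.4% SRB. Absorbance at 515 nm gave percent growth versus untreated control and time-zero cells.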

[11] = system: 451Lu; test: Antiproliferative activity against human SB-590885-resistant 451Lu cells assessed as reduction in cell viability measured after 48 hrs by MTS assay; assay type: functional; outline: as §3
[12] = system: A-375; test: Antiproliferative activity against human A-375 cells measured after 48 hrs by MTS assay; assay type: functional, cell-based; outline: as §2
[13] = system: MEL1617; test: Antiproliferative activity against human SB-590885-resistant MEL1617 cells assessed as reduction in cell viability measured after 48 hrs by MTS assay; assay type: functional, cell-based; outline: as §3
[14] = system: 451Lu; test: Antiproliferative activity against human 451Lu cells measured after 48 hrs by MTS assay; assay type: functional, cell-based
[15] = system: 451Lu; test: Induction of apoptosis in human SB-590885-sensitive 451Lu cells assessed as increase in cleaved PARP expression measured after 12 hrs by Western blot analysis; assay type: functional
Outline: (§5)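 Sensitive and resistant 451 Lu cells were exposed to a dose range for 12 h before lysis. PARP, cleaved PARP and caspase-7 were detected by western blot against a vinculin loading control; repeated twice.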

[16] = system: A549; test: Antiproliferative activity against human A549 cells measured after 48 hrs by MTS assay; assay type: functional, cell-based; outline: as §2
[17] = molecular target: T1, Signal transducer and activator of transcription 3; test: Inhibition of STAT3 phosphorylation at Y705 residues in human A-375 cells at 5 to 10 uM after 12 hrs by Western blotting analysis; assay type: cell-based; settings: dose 5-10 µM; outline: as §1
[18] = molecular target: Tyrosine-protein kinase JAK2 (Homo sapiens) (UniProt O60674); test: Inhibition of JAK2 phosphorylation in human U-87 MG cells at 25 uM after 12 hrs by Western blotting analysis; assay type: cell-based; outline: as §1
Tyrosine-protein kinase JAK2 (Homo sapiens), sequence (O60674 whole entry): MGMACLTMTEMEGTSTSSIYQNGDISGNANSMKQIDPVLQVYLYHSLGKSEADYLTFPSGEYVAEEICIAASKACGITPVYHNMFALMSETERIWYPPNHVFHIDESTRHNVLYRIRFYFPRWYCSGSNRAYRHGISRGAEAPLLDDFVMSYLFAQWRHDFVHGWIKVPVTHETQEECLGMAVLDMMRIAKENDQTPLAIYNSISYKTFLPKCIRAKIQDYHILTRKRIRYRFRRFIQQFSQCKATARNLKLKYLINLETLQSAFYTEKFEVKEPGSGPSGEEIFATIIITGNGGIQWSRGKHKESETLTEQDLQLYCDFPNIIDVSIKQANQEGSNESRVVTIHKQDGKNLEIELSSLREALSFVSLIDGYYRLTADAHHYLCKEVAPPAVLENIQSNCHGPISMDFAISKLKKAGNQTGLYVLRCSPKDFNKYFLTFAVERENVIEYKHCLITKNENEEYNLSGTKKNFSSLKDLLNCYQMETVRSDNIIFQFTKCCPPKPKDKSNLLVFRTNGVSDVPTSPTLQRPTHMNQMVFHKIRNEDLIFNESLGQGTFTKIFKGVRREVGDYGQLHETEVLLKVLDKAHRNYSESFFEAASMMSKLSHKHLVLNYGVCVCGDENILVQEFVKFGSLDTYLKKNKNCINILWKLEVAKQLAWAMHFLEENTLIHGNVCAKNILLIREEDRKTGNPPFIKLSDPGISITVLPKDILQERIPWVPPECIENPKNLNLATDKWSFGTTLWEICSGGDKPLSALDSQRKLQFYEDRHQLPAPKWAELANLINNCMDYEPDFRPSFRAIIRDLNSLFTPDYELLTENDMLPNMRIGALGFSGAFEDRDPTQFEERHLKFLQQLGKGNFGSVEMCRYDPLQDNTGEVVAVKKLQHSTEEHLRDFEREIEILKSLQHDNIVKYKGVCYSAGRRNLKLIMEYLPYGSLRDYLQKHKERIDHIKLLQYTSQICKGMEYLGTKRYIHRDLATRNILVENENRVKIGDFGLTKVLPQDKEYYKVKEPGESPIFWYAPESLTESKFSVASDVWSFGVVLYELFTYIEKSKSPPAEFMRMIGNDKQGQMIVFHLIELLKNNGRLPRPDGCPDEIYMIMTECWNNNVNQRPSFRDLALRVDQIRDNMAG

[19] = system: MEL1617; test: Antiproliferative activity against human MEL1617 cells measured after 48 hrs by MTS assay; assay type: functional, cell-based; outline: as §2
[20] = system: 451Lu; test: Induction of apoptosis in human SB-590885-resistant 451Lu cells assessed as increase in cleaved caspase-7 expression measured after 12 hrs by Western blot analysis; assay type: functional; outline: as §5
[21] = system: 451Lu; test: Antiproliferative activity against human SB-590885-sensitive 451Lu cells assessed as reduction in cell viability measured after 48 hrs by MTS assay; assay type: functional; outline: as §3
[22] = molecular target: Proto-oncogene tyrosine-protein kinase Src (Homo sapiens) (UniProt P12931); test: Inhibition of SRC phosphorylation in human U-87 MG cells at 25 uM after 12 hrs by Western blotting analysis; assay type: cell-based; outline: as §1
[23] = molecular target: Tyrosine-protein kinase JAK2 (Homo sapiens) (UniProt O60674); test: Inhibition of JAK2 phosphorylation in human MIA PaCa-2 cells at 25 uM after 12 hrs by Western blotting analysis; assay type: cell-based; outline: as §1
[24] = system: 451Lu; test: Induction of apoptosis in human SB-590885-resistant 451Lu cells assessed as increase in cleaved PARP expression measured after 12 hrs by Western blot analysis; assay type: functional; outline: as §5
[25] = system: 451Lu; test: Induction of apoptosis in human SB-590885-sensitive 451Lu cells assessed as increase in cleaved caspase-7 expression measured after 12 hrs by Western blot analysis; assay type: functional; outline: as §5
[26] = system: UACC-62; test: Anticancer activity against human UACC-62 cells assessed as cell growth inhibition at 10 uM measured after 48 hrs by SRB assay relative to control; assay type: functional; settings: read-out: GI; outline: as §4
[27] = molecular target: Tyrosine-protein kinase JAK2 (Homo sapiens) (UniProt O60674); test: Inhibition of JAK2 phosphorylation in human NCI-H157 cells at 25 uM after 12 hrs by Western blotting analysis; assay type: cell-based; outline: as §1
[28] = molecular target: Tyrosine-protein kinase JAK2 (Homo sapiens) (UniProt O60674); test: Inhibition of JAK2 phosphorylation in human MDA-MB-468 cells at 25 uM after 12 hrs by Western blotting analysis; assay type: cell-based; outline: as §1
[29] = molecular target: T1, Signal transducer and activator of transcription 3; test: Inhibition of STAT3 phosphorylation at Y705 residues in human NCI-H157 cells at 25 uM after 12 hrs by Western blotting analysis; assay type: cell-based; outline: as §1
[30] = molecular target: T1, Signal transducer and activator of transcription 3; test: Inhibition of STAT3 phosphorylation at Y705 residues in human A549 cells at 25 uM after 12 hrs by Western blotting analysis; assay type: cell-based; outline: as §1
[31] = molecular target: T1, Signal transducer and activator of transcription 3; test: Inhibition of STAT3 phosphorylation at S727 residues in human U-87 MG cells at 25 uM after 12 hrs by Western blotting analysis; assay type: cell-based; outline: as §1
[32] = molecular target: T1, Signal transducer and activator of transcription 3; test: Inhibition of STAT3 phosphorylation at Y705 residues in human MIA PaCa-2 cells at 25 uM after 12 hrs by Western blotting analysis; assay type: cell-based; outline: as §1

## C=CCn1c(SCC(=O)Nc2ccc(/C(C)=N\O)cc2)nnc1-c1cc(-c2ccc(Cl)cc2)nc2ccccc12
[1]
  inhibition: Active
[2]
  inhibition: Active

## C=CCn1c(SCC(=O)Nc2ccc(/C(C)=N\O)cc2)nnc1-c1cc(-c2ccccc2)nc2ccccc12
[3]
  Activity: Active
[4]
  inhibition: inactive
[5]
  inhibition: Active
[6]
  inhibition: Active
[7]
  inhibition: Active
[8]
  inhibition: inactive
[9]
  Activity: Dose-dependent effect
[10]
  inhibition of growth at 10 µM: 76%
[11]
  Activity: Dose-dependent effect
[12]
  Activity: Active
[13]
  Activity: Dose-dependent effect
[14]
  Activity: Active
[15]
  Activity: Dose-dependent effect
[16]
  Activity: Active
[17]
  inhibition: Active
[18]
  inhibition: inactive
[19]
  Activity: Active
[20]
  Activity: Dose-dependent effect
[21]
  Activity: Dose-dependent effect
[22]
  inhibition: inactive
[23]
  inhibition: inactive
[24]
  Activity: Dose-dependent effect
[25]
  Activity: Dose-dependent effect
[26]
  inhibition of growth at 10 µM: 76%
[27]
  inhibition: inactive
[28]
  inhibition: inactive
[29]
  inhibition: Active
[30]
  inhibition: Active
[31]
  inhibition: Active
[32]
  inhibition: Active
